Laboratory results published in ChEMBL document CHEMBL1149790, “Synthesis of some novel thiourea derivatives obtained from 5-[(4-aminophenoxy)methyl]-4-alkyl/aryl-2,4-dihydro-3H-1,2,4-triazole-3-thiones and evaluation as antiviral/anti-HIV and anti-tuberculosis agents” (Eur J Med Chem, 2008).
Values after ≈ are worked out from the molar mass of the structure shown. Active and inactive are the calls of the source. The rule behind the calls is not given here.

Key:
[1] = system: Punta Toro virus; assay: Antiviral activity against Punta Toro virus in african green monkey Vero cells assessed as reduction of virus-induced cytopathogenicity; assay type: functional
How it was run: (§1)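 Confluent cell monolayers (E6SM, HEL, HeLa or Vero, per line) inoculated with 100 CCID50 virus; 1 h adsorption, residual virus removed, then incubated with compound at 400, 200, 100 … µg/ml. Cytopathicity scored once complete in untreated virus controls; MIC = concentration inhibiting virus-induced cytopathicity.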

[2] = system: Human alphaherpesvirus 1; assay: Antiviral activity against thymidine kinase deficient and acyclovir resistant HSV1 KOS in human E6SM cells assessed as reduction of virus-induced cytopathogenicity; assay type: functional; conditions: Human alphaherpesvirus 1, KOS; how it was run: as §1
[3] = system: Human alphaherpesvirus 2; assay: Antiviral activity against HSV2 G in human HEL cells assessed as reduction of virus-induced cytopathogenicity; assay type: functional; conditions: Human alphaherpesvirus 2, G; how it was run: as §1
[4] = Cytotoxicity against human MT4 cells by MTT assay; assay type: cell-based
How it was run: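 Mock-infected MT-4 cells (6 × 10⁵ cells/ml) with serial five-fold compound dilutions in triplicate; MTT reduction read at 540 and 690 nm after 5 days, median OD of three wells; CC50 = concentration reducing OD540 of mock-infected control by 50%.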

[5] = system: Vesicular stomatitis virus; assay: Antiviral activity against vesicular stomatitis virus in human HeLa cells assessed as inhibition of virus-induced cytopathogenicity; assay type: functional; how it was run: as §1
[6] = system: Human alphaherpesvirus 2; assay: Antiviral activity against HSV2 G in human E6SM cells assessed as reduction of virus-induced cytopathogenicity; assay type: functional; conditions: Human alphaherpesvirus 2, G; how it was run: as §1
[7] = system: Human alphaherpesvirus 1; assay: Antiviral activity against HSV1 KOS in human E6SM cells assessed as reduction of virus-induced cytopathogenicity; assay type: functional; conditions: Human alphaherpesvirus 1, KOS; how it was run: as §1
[8] = system: Human alphaherpesvirus 1; assay: Antiviral activity against thymidine kinase deficient and acyclovir resistant HSV1 KOS in human HEL cells assessed as reduction of virus-induced cytopathogenicity; assay type: functional; conditions: Human alphaherpesvirus 1, KOS; how it was run: as §1
[9] = Cytotoxicity against human HEL cells assessed as alteration of cell morphology; assay type: cell-based
How it was run: (§2)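 Uninfected cell cultures exposed to test compounds alongside antiviral assays; minimum cytotoxic concentration (MCC) = concentration causing a microscopically detectable alteration of cell morphology.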

[10] = system: Human respirovirus 3; assay: Antiviral activity against Parainfluenza 3 virus in african green monkey Vero cells assessed as reduction of virus-induced cytopathogenicity; assay type: functional; how it was run: as §1
[11] = system: E6SM; assay: (§3) Cytotoxicity against human E6SM cells; assay type: cell-based; conditions: e6sm; how it was run: as §2
[12] = Cytotoxicity against human HeLa cells; assay type: cell-based; how it was run: as §2
[13] = system: Human alphaherpesvirus 1; assay: Antiviral activity against HSV1 KOS in human HEL cells assessed as reduction of virus-induced cytopathogenicity; assay type: functional; conditions: Human alphaherpesvirus 1, KOS; how it was run: as §1
[14] = system: Sindbis virus; assay: Antiviral activity against Sindbis virus in african green monkey Vero cells assessed as reduction of virus-induced cytopathogenicity; assay type: functional; how it was run: as §1
[15] = system: Vesicular stomatitis virus; assay: Antiviral activity against in Vesicular stomatitis virus in human HEL cells assessed as reduction of virus-induced cytopathogenicity; assay type: functional; how it was run: as §1
[16] = system: Coxsackievirus B4; assay: Antiviral activity against Coxsackie virus B4 in african green monkey Vero cells assessed as reduction of virus-induced cytopathogenicity; assay type: functional; conditions: Enterovirus B; how it was run: as §1
[17] = system: Vero; assay: Cytotoxicity against african green monkey Vero cells; assay type: cell-based; conditions: chlorocebus sabaeus; how it was run: as §2
[18] = system: Human immunodeficiency virus 1; assay: Antiviral activity against HIV1 3B in human MT4 cells assessed as protection against virus-induced cytopathogenicity by MTT assay; assay type: functional, organism-based; set-up: Activity: concentration or dose not given beside the values; conditions: for IC50: Human immunodeficiency virus 1, 3B, MT4
How it was run: (§4)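 MT-4 cells at 6 × 10⁵ cells/ml infected with HIV-1 IIIB or HIV-2 ROD at 100–300 CCID50; compounds in serial five-fold dilutions, triplicate mock- and virus-infected wells. MTT viability read at 540 and 690 nm after 5 days, median OD of three wells; EC50 = 50% protection from viral cytopathic effect.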

[19] = system: Respiratory syncytial virus; assay: Antiviral activity against respiratory syncytial virus in human HeLa cells assessed as inhibition of virus-induced cytopathogenicity; assay type: functional; how it was run: as §1
[20] = system: Vesicular stomatitis virus; assay: Antiviral activity against in Vesicular stomatitis virus in human E6SM cells assessed as reduction of virus-induced cytopathogenicity; assay type: functional; how it was run: as §1
[21] = system: Human immunodeficiency virus 2; assay: Antiviral activity against HIV2 ROD in human MT4 cells assessed as protection against virus-induced cytopathogenicity by MTT assay; assay type: functional, organism-based; set-up: Activity: concentration or dose not given beside the values; conditions: for IC50: Human immunodeficiency virus 2, ROD, MT4; how it was run: as §4
[22] = system: Coxsackievirus B4; assay: Antiviral activity against Coxsackie virus B4 in human HeLa cells assessed as inhibition of virus-induced cytopathogenicity; assay type: functional; conditions: Enterovirus B; how it was run: as §1
[23] = system: Mammalian orthoreovirus 1; assay: Antiviral activity against Reo virus 1 in african green monkey Vero cells assessed as reduction of virus-induced cytopathogenicity; assay type: functional; how it was run: as §1
[24] = system: Mycolicibacterium aurum; assay: Antitubercular activity against Mycobacterium aurum A1; assay type: functional
[25] = system: Mycobacterium avium; assay: Antitubercular activity against Mycobacterium avium; assay type: functional
[26] = system: Mycobacterium tuberculosis; assay: Antitubercular activity against Mycobacterium tuberculosis H37Rv
[27] = Cytotoxicity against human HEL cells assessed as reduction of cell growth; assay type: cell-based
How it was run: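 HEL cells; CC50 = compound concentration reducing cell growth by 50%.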

[28] = system: Mycobacterium tuberculosis; assay: Antitubercular activity against Mycobacterium tuberculosis H37Rv at 6.25 ug/ml by MABA assay; assay type: functional
[29] = system: Human alphaherpesvirus 3; assay: Antiviral activity against TK- VZV 07/1 infected HEL cells assessed as reduction in virus plaque formation; assay type: functional, organism-based; conditions: Human alphaherpesvirus 3, 07/1, HEL
[30] = system: Human alphaherpesvirus 3; assay: Antiviral activity against TK+ VZV OKA infected HEL cells assessed as reduction in virus plaque formation; assay type: functional, organism-based; conditions: Human alphaherpesvirus 3, OKA
[31] = as §3; assay type: cell-based; conditions: E6SM cells; how it was run: as §2
[32] = system: Human betaherpesvirus 5; assay: Antiviral activity against human cytomegalovirus Davis infected HEL cells assessed as reduction in virus plaque formation; assay type: functional, organism-based; conditions: Human betaherpesvirus 5, Davis
[33] = system: Human betaherpesvirus 5; assay: Antiviral activity against human cytomegalovirus AD169 infected HEL cells assessed as reduction in virus plaque formation; assay type: functional, organism-based; conditions: Human betaherpesvirus 5, AD169, HEL

## CCCCCCNC(=S)Nc1ccc(-c2n[nH]c(=S)n2CCCCCC)cc1
[1]
  MIC: > 3.2 µg/mL
[2]
  MIC: > 3.2 µg/mL
[3]
  MIC: > 3.2 µg/mL
[4]
  CC50: 1.71 µg/mL (≈ 4.07 µM)
[5]
  MIC: > 3.2 µg/mL
[6]
  MIC: > 3.2 µg/mL
[7]
  MIC: > 3.2 µg/mL
[8]
  MIC: > 3.2 µg/mL
[9]
  MCC: 16 µg/mL
[10]
  MIC: > 3.2 µg/mL
[11]
  Activity: 16 µg/mL
[12]
  MCC: 16 µg/mL
[13]
  MIC: > 3.2 µg/mL
[14]
  MIC: > 3.2 µg/mL
[15]
  MIC: > 3.2 µg/mL
[16]
  MIC: > 3.2 µg/mL
[17]
  Activity: 16 µg/mL
[18]
  Activity: 3%
  IC50: > 1.71 µg/mL
[19]
  MIC: > 3.2 µg/mL
[20]
  MIC: > 3.2 µg/mL
[21]
  Activity: 1%
  IC50: > 1.71 µg/mL
[22]
  MIC: > 3.2 µg/mL
[23]
  MIC: > 3.2 µg/mL

## CC(C)CCOc1ccc(NC(=S)Nc2ccc(OCCC(C)C)cc2)cc1 [TIOCARLIDE]
[24]
  MIC: 2 µg/mL (≈ 4.99 µM)
[25]
  MIC: 2 µg/mL (≈ 4.99 µM)
[26]
  MIC: 2.5 µg/mL (≈ 6.24 µM)

## C=CCn1c(COc2ccc(NC(=S)Nc3ccccc3)cc2)n[nH]c1=S
[1]
  MIC: > 16 µg/mL
[2]
  MIC: > 80 µg/mL
[27]
  CC50: 42 µg/mL (≈ 106 µM)
[3]
  MIC: > 80 µg/mL
[4]
  CC50: 23.2 µg/mL (≈ 58.4 µM)
[5]
  MIC: > 16 µg/mL
[28]
  inhibition at 6.25 µg/mL: 79%
[6]
  MIC: > 80 µg/mL
[7]
  MIC: > 80 µg/mL
[8]
  MIC: > 80 µg/mL
[29]
  EC50: 26.8 µg/mL (≈ 67.4 µM)
[9]
  MCC: 400 µg/mL
[10]
  MIC: > 16 µg/mL
[30]
  EC50: 9.9 µg/mL (≈ 24.9 µM)
[31]
  MCC: 400 µg/mL
[12]
  MCC: 80 µg/mL
[13]
  MIC: > 80 µg/mL
[14]
  MIC: > 16 µg/mL
[15]
  MIC: 80 µg/mL (≈ 201 µM)
[16]
  MIC: 16 µg/mL (≈ 40.2 µM)
[17]
  Activity: 80 µg/mL
[18]
  Activity: 19%
  IC50: > 20.2 µg/mL
[19]
  MIC: > 16 µg/mL
[20]
  MIC: 80 µg/mL (≈ 201 µM)
[32]
  EC50: 45 µg/mL (≈ 113 µM)
[21]
  Activity: 22.5%
  IC50: > 20.3 µg/mL
[22]
  MIC: > 16 µg/mL
[33]
  EC50: 45 µg/mL (≈ 113 µM)
[23]
  MIC: > 16 µg/mL

## CNC(=S)Nc1ccc(OCc2n[nH]c(=S)n2C)cc1
[1]
  MIC: > 80 µg/mL
[2]
  MIC: > 400 µg/mL
[27]
  CC50: > 50 µg/mL
[3]
  MIC: 240 µg/mL (≈ 776 µM)
[4]
  CC50: ≥ 112 µg/mL
[5]
  MIC: > 400 µg/mL
[28]
  Activity: inactive
[6]
  MIC: 240 µg/mL (≈ 776 µM)
[7]
  MIC: > 400 µg/mL
[8]
  MIC: > 400 µg/mL
[29]
  EC50: > 100 µg/mL
[9]
  MCC: > 400 µg/mL
[10]
  MIC: > 80 µg/mL
[30]
  EC50: > 100 µg/mL
[31]
  MCC: > 400 µg/mL
[12]
  MCC: > 400 µg/mL
[13]
  MIC: > 400 µg/mL
[14]
  MIC: > 80 µg/mL
[15]
  MIC: > 400 µg/mL
[16]
  MIC: > 80 µg/mL
[17]
  Activity: 400 µg/mL
[18]
  Activity: 1%
  IC50: > 112 µg/mL
[19]
  MIC: > 400 µg/mL
[20]
  MIC: > 400 µg/mL
[32]
  EC50: > 100 µg/mL
[21]
  Activity: 1%
  IC50: > 125 µg/mL
[22]
  MIC: > 400 µg/mL
[33]
  EC50: > 100 µg/mL
[23]
  MIC: > 80 µg/mL
